Laboratory results taken from ChEMBL document CHEMBL1129477, “Structure-activity relationships of the quinolone antibacterials against mycobacteria: effect of structural changes at N-1 and C-7” (J Med Chem, 1996).
In brackets after ≈: the same amount, converted by molar mass.

Key:
Format in all cases: functional
Escherichia coli = test: Anti-bacterial activity was tested against Gram-negative EC-1 bacterium
Method in brief: (§1)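 Standard microtitration MIC determination (µg/mL) against four representative Gram-negative and Gram-positive bacterial strains.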

[1] = test system: Mycolicibacterium fortuitum; test: Anti-bacterial activity tested against Mycobacterium fortuitum (ATCG 6841)
[2] = test system: Mycolicibacterium smegmatis; test: Anti-bacterial activity tested against Mycobacterium smegmatis (ATCG 19420)
Pseudomonas aeruginosa = test: Anti-bacterial activity tested against Gram-negative PA-7 bacterium; method in brief: as §1
Staphylococcus aureus = test: Anti-bacterial activity was tested against Gram-positive SA-13 bacterium; method in brief: as §1
Streptococcus pyogenes = test: Anti-bacterial activity tested against Gram-positive SP1-1 bacterium; method in brief: as §1

Row | Structure (SMILES) | MIC (Escherichia coli) [µg/mL] | MIC [1] [µg/mL] | MIC [2] [µg/mL] | MIC (Pseudomonas aeruginosa) [µg/mL] | MIC (Staphylococcus aureus) [µg/mL] | MIC (Streptococcus pyogenes) [µg/mL]
1 | CCN1CCN(c2cc3c(cc2F)c(=O)c(C(=O)O)cn3CC)CC1 | 0.1 (≈ 0.288 µM) | 0.25 (≈ 0.72 µM) | 0.5 (≈ 1.44 µM) | 1.6 (≈ 4.61 µM) | 0.2 (≈ 0.576 µM) | 3.1 (≈ 8.92 µM)
2 | CCn1cc(C(=O)O)c(=O)c2cc(F)c(N3CCC(CNC)C3)cc21 (stereo unspecified) | 3.1 (≈ 8.92 µM) | 2 (≈ 5.76 µM) | 8 (≈ 23 µM) | > 3.1 | 1.6 (≈ 4.61 µM) | 0.4 (≈ 1.15 µM)
3 | NC1CCN(c2cc3c(cc2F)c(=O)c(C(=O)O)cn3C2CCC2)C1 (stereo unspecified) | 0.4 (≈ 1.16 µM) | 1 (≈ 2.9 µM) | 1 (≈ 2.9 µM) | 1.6 (≈ 4.63 µM) | 3.1 (≈ 8.98 µM) | 1.6 (≈ 4.63 µM)
4 | CN(C)CC1CCN(c2cc3c(cc2F)c(=O)c(C(=O)O)cn3C2CC2)C1 (stereo unspecified) | 0.2 (≈ 0.536 µM) | 0.13 (≈ 0.348 µM) | 0.5 (≈ 1.34 µM) | 0.8 (≈ 2.14 µM) | 0.2 (≈ 0.536 µM) | 0.2 (≈ 0.536 µM)
5 | NC1CCN(c2cc3c(cc2F)c(=O)c(C(=O)O)cn3C2CC2)C1 (stereo unspecified) | 0.05 (≈ 0.151 µM) | < 0.03 | 0.25 (≈ 0.754 µM) | 0.2 (≈ 0.604 µM) | 0.4 (≈ 1.21 µM) | 0.8 (≈ 2.41 µM)
6 | CNCC1CCN(c2cc3c(cc2F)c(=O)c(C(=O)O)cn3C(C)C)C1 (stereo unspecified) | 3.1 (≈ 8.58 µM) | 2 (≈ 5.53 µM) | 8 (≈ 22.1 µM) | > 3.1 | 3.1 (≈ 8.58 µM) | 3.1 (≈ 8.58 µM)
7 | CNCC1CCN(c2cc3c(cc2F)c(=O)c(C(=O)O)cn3C2CCC2)C1 (stereo unspecified) | 0.8 (≈ 2.14 µM) | 2 (≈ 5.36 µM) | 4 (≈ 10.7 µM) | 3.1 (≈ 8.3 µM) | 0.8 (≈ 2.14 µM) | 1.6 (≈ 4.28 µM)
8 | CNCC1CCN(c2cc3c(cc2F)c(=O)c(C(=O)O)cn3-c2ccc(F)cc2F)C1 (stereo unspecified) | 0.2 (≈ 0.464 µM) | 0.13 (≈ 0.301 µM) | 0.25 (≈ 0.579 µM) | 0.8 (≈ 1.85 µM) | 0.1 (≈ 0.232 µM) | 0.1 (≈ 0.232 µM)
9 | CC1CN(c2cc3c(cc2F)c(=O)c(C(=O)O)cn3C(C)C)CC(C)N1 (stereo unspecified) | 1.6 (≈ 4.43 µM) | 0.5 (≈ 1.38 µM) | 2 (≈ 5.53 µM) | > 3.1 | 3.1 (≈ 8.58 µM) | > 3.1
10 | CC1CN(c2cc3c(cc2F)c(=O)c(C(=O)O)cn3-c2ccc(F)cc2F)CC(C)N1 (stereo unspecified) | 0.4 (≈ 0.927 µM) | 0.25 (≈ 0.579 µM) | 0.5 (≈ 1.16 µM) | 0.8 (≈ 1.85 µM) | 0.4 (≈ 0.927 µM) | 0.8 (≈ 1.85 µM)
11 | CN1CCN(c2cc3c(cc2F)c(=O)c(C(=O)O)cn3C2CC2)CC1 | 0.05 (≈ 0.145 µM) | 0.06 (≈ 0.174 µM) | 0.25 (≈ 0.724 µM) | 0.4 (≈ 1.16 µM) | 0.2 (≈ 0.579 µM) | 1.6 (≈ 4.63 µM)
12 | CCCCN1CCN(c2cc3c(cc2F)c(=O)c(C(=O)O)cn3-c2ccc(F)cc2F)CC1 | 0.8 (≈ 1.74 µM) | 1 (≈ 2.18 µM) | 2 (≈ 4.35 µM) | 3.1 (≈ 6.75 µM) | 0.4 (≈ 0.871 µM) | 3.1 (≈ 6.75 µM)
13 | CC1CN(c2cc3c(cc2F)c(=O)c(C(=O)O)cn3C2CC2)CCN1 (stereo unspecified) | 0.05 (≈ 0.145 µM) | 0.06 (≈ 0.174 µM) | 0.25 (≈ 0.724 µM) | 0.2 (≈ 0.579 µM) | 0.8 (≈ 2.32 µM) | 0.8 (≈ 2.32 µM)
14 | CC(C)(C)n1cc(C(=O)O)c(=O)c2cc(F)c(N3CCC(N)C3)cc21 (stereo unspecified) | 0.2 (≈ 0.576 µM) | 0.06 (≈ 0.173 µM) | 0.13 (≈ 0.374 µM) | 0.4 (≈ 1.15 µM) | 0.4 (≈ 1.15 µM) | 0.4 (≈ 1.15 µM)
15 | CCN1CCN(c2cc3c(cc2F)c(=O)c(C(=O)O)cn3C2CC2)CC1 [ENROFLOXACIN] | 0.05 (≈ 0.139 µM) | 0.06 (≈ 0.167 µM) | 0.13 (≈ 0.362 µM) | 0.8 (≈ 2.23 µM) | 0.2 (≈ 0.556 µM) | 0.8 (≈ 2.23 µM)
16 | CC1(CN)CCN(c2cc3c(cc2F)c(=O)c(C(=O)O)cn3C2CC2)C1 (stereo unspecified) | 0.4 (≈ 1.11 µM) | < 0.03 | 0.06 (≈ 0.167 µM) | 0.4 (≈ 1.11 µM) | 0.1 (≈ 0.278 µM) | 0.05 (≈ 0.139 µM)
17 | CCC1CN(c2cc3c(cc2F)c(=O)c(C(=O)O)cn3-c2ccc(F)cc2F)CCN1 (stereo unspecified) | 0.4 (≈ 0.927 µM) | 0.25 (≈ 0.579 µM) | 1 (≈ 2.32 µM) | 3.1 (≈ 7.19 µM) | 0.4 (≈ 0.927 µM) | 0.8 (≈ 1.85 µM)
18 | O=C(O)c1cn(C2CC2)c2cc(N3CCNCC3)c(F)cc2c1=O [CIPROFLOXACIN] |  | 0.06 (≈ 0.181 µM) | 0.25 (≈ 0.754 µM) | 0.2 (≈ 0.604 µM) |  | 0.4 (≈ 1.21 µM)
